Source: ChEMBL document CHEMBL1130283, “Synthesis and structure-activity relationships of nonaromatic taxoids: effects of alkyl and alkenyl ester groups on cytotoxicity” (J Med Chem, 1997)

Columns and labels:
Assay type in all cases: functional, cell-based
MCF7 = assay: Inhibition of the growth against human mammary carcinoma (MCF-7) cell line after 72 hr exposure; settings: MCF7, 72 h
Method in brief: (§1)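 SRB assay. Cells were seeded at 400/well, allowed to attach overnight, and grown in RPMI-1640 with 5% FBS and 5% Nu serum. Compounds were dissolved in DMSO, diluted in medium and applied to triplicate wells for 72 h. Cells were fixed with cold 50% TCA (1 h, 4 °C), stained with 0.4% SRB for 5 min, rinsed with 0.1% acetic acid and solubilized in 10 mM Tris pH 10.5. OD was read at 570 nm. IC50 came from a weighted sigmoid-Emax nonlinear fit.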

A549 = assay: Inhibition of the growth against human non-small-lung carcinoma (A549) cell line after 72 hr exposure; settings: A549, 72 h
HT-29 = assay: Inhibition of the growth against human Colon Carcinoma (HT-29) cell line after 72 hr exposure; settings: HT-29, 72 h; method in brief: as §1
A121 = assay: Inhibition of the growth against human Ovarian Carcinoma (A121) cell line after 72 hr exposure; settings: A121, 72 h; method in brief: as §1
MCF7R = assay: Inhibition of the growth against human mammary carcinoma 180 fold resistant to doxorubicin (MCF-7-R) cell line after 72 hr exposure

CC(=O)O[C@H]1C(=O)[C@@]2(C)[C@H]([C@H](OC(=O)c3ccccc3)[C@]3(O)C[C@H](OC(=O)[C@H](O)[C@H](C=C(C)C)NC(=O)OC(C)(C)C)C(C)=C1C3(C)C)[C@]1(OC(C)=O)CO[C@@H]1C[C@@H]2O
IC50 (MCF7): 0.6 nM
IC50 (A549): 0.3 nM
IC50 (HT-29): 0.6 nM
IC50 (A121): 0.5 nM
IC50 (MCF7R): 12 nM

CC(=O)OC1C(=O)C2(C)C(O)CC3OCC3(OC(C)=O)C2C(OC(=O)C2CCCCC2)C2(O)CC(OC(=O)C(O)C(CC(C)C)NC(=O)OC(C)(C)C)C(C)=C1C2(C)C (stereo not given)
IC50 (MCF7): 1.8 nM
IC50 (A549): 7.7 nM
IC50 (HT-29): 5.6 nM
IC50 (A121): 3.2 nM
IC50 (MCF7R): 57 nM

CC(=O)OC1C(=O)C2(C)C(O)CC3OCC3(OC(C)=O)C2C(OC(=O)CC(C)C)C2(O)CC(OC(=O)C(O)C(C=C(C)C)NC(=O)OC(C)(C)C)C(C)=C1C2(C)C (stereo not given)
IC50 (MCF7): 11 nM
IC50 (A549): 14 nM
IC50 (HT-29): 16 nM
IC50 (A121): 17 nM
IC50 (MCF7R): 589 nM

C/C=C/C(NC(=O)OC(C)(C)C)C(O)C(=O)OC1CC2(O)C(OC(=O)C3CCCCC3)C3C4(OC(C)=O)COC4CC(O)C3(C)C(=O)C(OC(C)=O)C(=C1C)C2(C)C (stereo not given)
IC50 (MCF7): 3.2 nM
IC50 (A549): 12 nM
IC50 (HT-29): 8.5 nM
IC50 (A121): 6.6 nM
IC50 (MCF7R): 446 nM

CC(=O)OC1C(=O)C2(C)C(O)CC3OCC3(OC(C)=O)C2C(OC(=O)C2CCCCC2)C2(O)CC(OC(=O)C(O)C(C=C(C)C)NC(=O)OC(C)(C)C)C(C)=C1C2(C)C (stereo not given)
IC50 (MCF7): 0.5 nM
IC50 (A549): 1.3 nM
IC50 (HT-29): 1.7 nM
IC50 (A121): 1.5 nM
IC50 (MCF7R): 26 nM

CC(=O)OC1C(=O)C2(C)C(O)CC3OCC3(OC(C)=O)C2C(OC(=O)C=C(C)C)C2(O)CC(OC(=O)C(O)C(C=C(C)C)NC(=O)OC(C)(C)C)C(C)=C1C2(C)C (stereo not given)
IC50 (MCF7): 0.5 nM
IC50 (A549): 0.9 nM
IC50 (HT-29): 1.4 nM
IC50 (A121): 0.9 nM
IC50 (MCF7R): 38 nM

CC(=O)OC1C(=O)C2(C)C(O)CC3OCC3(OC(C)=O)C2C(OC(=O)C=C(C)C)C2(O)CC(OC(=O)C(O)C(NC(=O)OC(C)(C)C)c3ccccc3)C(C)=C1C2(C)C (stereo not given)
IC50 (MCF7): 1.1 nM
IC50 (A549): 2.9 nM
IC50 (HT-29): 3.5 nM
IC50 (A121): 2.7 nM
IC50 (MCF7R): 140 nM

CC(=O)OC1C(=O)C2(C)C(O)CC3OCC3(OC(C)=O)C2C(OC(=O)C=C(C)C)C2(O)CC(OC(=O)C(O)C(CC(C)C)NC(=O)OC(C)(C)C)C(C)=C1C2(C)C (stereo not given)
IC50 (MCF7): 84 nM
IC50 (A549): 30 nM
IC50 (HT-29): 89 nM
IC50 (A121): 54 nM
IC50 (MCF7R): > 1000 nM

CC(=O)OC1C(=O)C2(C)C(O)CC3OCC3(OC(C)=O)C2C(OC(=O)CC(C)C)C2(O)CC(OC(=O)C(O)C(CC(C)C)NC(=O)OC(C)(C)C)C(C)=C1C2(C)C (stereo not given)
IC50 (MCF7): 43 nM
IC50 (A549): 47 nM
IC50 (HT-29): 52 nM
IC50 (A121): 55 nM
IC50 (MCF7R): 1080 nM

CC(=O)OC1C(=O)C2(C)C(O)CC3OCC3(OC(C)=O)C2C(OC(=O)C2CCCCC2)C2(O)CC(OC(=O)C(O)C(NC(=O)OC(C)(C)C)c3ccccc3)C(C)=C1C2(C)C (stereo not given)
IC50 (MCF7): 1.8 nM
IC50 (A549): 5.7 nM
IC50 (HT-29): 5.6 nM
IC50 (A121): 4.8 nM
IC50 (MCF7R): 412 nM

CC(=O)OC1C(=O)C2(C)C(O)CC3OCC3(OC(C)=O)C2C(OC(=O)C2CCCCC2)C2(O)CC(OC(=O)C(O)C(NC(=O)OC(C)(C)C)C3CCCCC3)C(C)=C1C2(C)C (stereo not given)
IC50 (MCF7): 10 nM
IC50 (A549): 49 nM
IC50 (HT-29): 59 nM
IC50 (A121): 43 nM
IC50 (MCF7R): 591 nM
